Reference: ChEMBL document CHEMBL4190330, “Discovery of Potent and Selective A2A Antagonists with Efficacy in Animal Models of Parkinson's Disease and Depression” (ACS Med Chem Lett, 2017)
pIC50, pKi: −log10 of the molar value. In brackets after ≈: the same amount, converted by molar mass. Activity calls are given as the source filed them. The calls are words filed in the database; no cut-off is given here.

Key:
[1] = species: Homo sapiens; assay: Selectivity ratio of Ki for displacement of [3H]-DPCPX from human A1 receptor expressed in HEK293 cell membranes to Ki for displacement of [3H]ZM241385 from human A2A receptor expressed in HEK293 cell membranes
Method in brief: (§1)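 Radioligand binding used membranes from HEK-293 cells overexpressing each human adenosine receptor isoform. Points were run in triplicate, and 8-concentration IC50 curves were plotted to give Ki. The selectivity value is the Ki at the off-target isoform divided by the Ki at hA2A.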

[2] = target: T1, Adenosine receptor A2a (Homo sapiens, UniProt P29274); assay: Displacement of [3H]ZM241385 from human A2A receptor expressed in HEK293 cell membranes after 90 mins radioligand binding assay
Method in brief: (§2)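 Membranes from HEK-293 cells overexpressing the relevant human adenosine receptor subtype; all points in triplicate; Ki derived from 8-concentration IC50 curves.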

[3] = Tmax in Wistar rat at 10 mg/kg, po administered via gavage by LC-MS/MS analysis; type: ADME, organism-based; settings: in vivo
Method in brief: (§3)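 Male Wistar rats, n = 4; oral dose 10 mg/kg as suspension in 1% Tween 80 with 0.5% w/v NaCMC; values are means.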

[4] = target: T2, Adenosine receptor A1 (Homo sapiens, UniProt P30542); assay: Displacement of [3H]-DPCPX from human A1 receptor expressed in HEK293 cell membranes after 90 mins radioligand binding assay; method in brief: as §2
T2 sequence (P30542 whole entry): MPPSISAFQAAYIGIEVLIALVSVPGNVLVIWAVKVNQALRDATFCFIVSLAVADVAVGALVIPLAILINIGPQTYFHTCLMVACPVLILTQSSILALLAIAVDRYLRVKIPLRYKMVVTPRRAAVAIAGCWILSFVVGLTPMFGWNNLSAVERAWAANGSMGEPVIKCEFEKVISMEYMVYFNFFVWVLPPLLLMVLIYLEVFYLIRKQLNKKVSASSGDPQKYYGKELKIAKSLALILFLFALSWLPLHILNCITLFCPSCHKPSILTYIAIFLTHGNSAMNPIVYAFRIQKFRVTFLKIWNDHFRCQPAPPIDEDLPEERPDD

[5] = target: T1, Adenosine receptor A2a; assay: Antagonist activity at human A2A receptor expressed in HEK293 cell membranes assessed as reduction in CGS-21680-induced cAMP level pretreated for 15 mins followed by CGS-21680 addition measured after 30 mins by HTRF assay; type: functional, cell-based
Method in brief: (§4)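 HTRF-based cAMP functional assay; each compound tested at 12 concentrations, every point in triplicate; Ki given as mean of two independent experiments (n=2).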

[6] = Solubility of the compound at pH 7.4; type: physicochemical; settings: buffer
[7] = Metabolic stability in rat liver microsomes assessed as metabolic rate; type: ADME, microsome
Method in brief: (§5)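 Liver microsomes (mouse, rat, dog, human) at 0.125 mg/mL protein; metabolic rate expressed as nmol/min/mg.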

[8] = target: Cytochrome P450 2C19 (Homo sapiens, UniProt P33261); assay: Inhibition of CYP2C19 (unknown origin); type: ADME
[9] = Protein binding in mouse plasma; type: ADME, cell-free; settings: read-out: PPB (converted)
[10] = target: T3, hERG (Homo sapiens, UniProt Q12809); assay: Inhibition of human ERG at 3 uM relative to control
[11] = Terminal half-life in Wistar rat at 3 mg/kg, iv by LC-MS/MS analysis; type: ADME, organism-based; settings: in vivo, read-out: beta t1/2 (converted)
Method in brief: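 Male Wistar rats, n = 4; iv dose 3 mg/kg in 10% NMP, 10% Cremophor EL, acetate buffer pH 4.2 q.s.; values are means.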

[12] = target: Adenosine receptor A2a (Rattus norvegicus, UniProt P30543); assay: Antagonist activity at rat A2A receptor assessed as reduction in CGS-21680-induced cAMP level pretreated for 15 mins followed by CGS-21680 addition measured after 30 mins by HTRF assay; type: functional; method in brief: as §4
[13] = Solubility of the compound at pH 4; type: physicochemical; settings: buffer
[14] = Metabolic stability in dog liver microsomes assessed as metabolic rate; type: ADME, Canis lupus familiaris, microsome; method in brief: as §5
[15] = Metabolic stability in human liver microsomes assessed as metabolic rate; type: ADME, microsome; method in brief: as §5
[16] = target: Cytochrome P450 3A4 (Homo sapiens, UniProt P08684); assay: Inhibition of CYP3A4 (unknown origin); type: ADME
[17] = Solubility of the compound at pH 2; type: physicochemical; settings: buffer
[18] = Oral bioavailability in Wistar rat at 10 mg/kg administered via gavage by LC-MS/MS analysis; type: ADME, organism-based; settings: in vivo; method in brief: as §3
[19] = tested on: Rattus norvegicus; assay: Toxicity in 6-OHDA-lesioned Wistar rat model of parkinson's disease assessed as induction of dyskinesia at 0.3 to 3 mg/kg, po administered twice daily for 21 days; type: organism-based; settings: in vivo, 504 h
Method in brief: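 6-OHDA-lesioned rats given oral test compound (0.3-3 mg/kg) with L-DOPA, repeated daily; abnormal involuntary movements scored; mean ± SEM, n=6-7.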

[20] = target: T4, Adenosine receptor A3 (Homo sapiens) (UniProt P0DMS8); assay: Displacement of [3H]-HEMADO from human A3 receptor expressed in HEK293 cell membranes at 10 uM after 90 mins radioligand binding assay
T4 sequence (whole entry): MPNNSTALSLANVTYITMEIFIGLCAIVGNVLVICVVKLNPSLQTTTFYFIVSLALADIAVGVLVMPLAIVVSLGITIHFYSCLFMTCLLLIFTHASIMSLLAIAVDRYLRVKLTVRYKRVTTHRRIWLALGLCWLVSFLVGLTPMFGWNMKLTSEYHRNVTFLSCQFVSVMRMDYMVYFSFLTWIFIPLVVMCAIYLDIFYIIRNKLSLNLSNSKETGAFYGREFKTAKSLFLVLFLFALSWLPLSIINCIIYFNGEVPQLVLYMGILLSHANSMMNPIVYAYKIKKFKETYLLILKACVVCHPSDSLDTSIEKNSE
Method in brief: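 Membranes from HEK-293 cells overexpressing human A3 receptor; points in triplicate; highest concentration tested 10 µM.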

[21] = Permeability across basolateral to apical side in human Caco2 cells; type: ADME, cell-based; settings: caco-2
[22] = species: Homo sapiens; assay: Selectivity ratio of Ki for displacement of [3H]-HEMADO from human A3 receptor expressed in HEK293 cell membranes to Ki for displacement of [3H]ZM241385 from human A2A receptor expressed in HEK293 cell membranes; method in brief: as §1
[23] = Protein binding in rat plasma; type: ADME, cell-free; settings: read-out: PPB (converted)
[24] = target: T5, Adenosine receptor A2b (Homo sapiens, UniProt P29275); assay: Displacement of [3H]-MRS-1754 from human A2B receptor expressed in HEK293 cell membranes after 90 mins radioligand binding assay; method in brief: as §2
T5 sequence (P29275 whole entry): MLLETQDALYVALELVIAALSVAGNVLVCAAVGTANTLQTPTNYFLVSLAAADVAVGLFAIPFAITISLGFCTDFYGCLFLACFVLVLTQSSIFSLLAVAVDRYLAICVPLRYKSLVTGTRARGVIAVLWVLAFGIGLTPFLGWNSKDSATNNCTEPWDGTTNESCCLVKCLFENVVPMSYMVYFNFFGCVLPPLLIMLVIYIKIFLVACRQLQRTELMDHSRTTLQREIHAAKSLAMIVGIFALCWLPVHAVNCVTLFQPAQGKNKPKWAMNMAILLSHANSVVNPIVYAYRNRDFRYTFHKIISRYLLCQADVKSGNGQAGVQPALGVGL

[25] = target: T3, hERG; assay: Inhibition of human ERG at 10 uM relative to control

T1 sequence (P29274 whole entry): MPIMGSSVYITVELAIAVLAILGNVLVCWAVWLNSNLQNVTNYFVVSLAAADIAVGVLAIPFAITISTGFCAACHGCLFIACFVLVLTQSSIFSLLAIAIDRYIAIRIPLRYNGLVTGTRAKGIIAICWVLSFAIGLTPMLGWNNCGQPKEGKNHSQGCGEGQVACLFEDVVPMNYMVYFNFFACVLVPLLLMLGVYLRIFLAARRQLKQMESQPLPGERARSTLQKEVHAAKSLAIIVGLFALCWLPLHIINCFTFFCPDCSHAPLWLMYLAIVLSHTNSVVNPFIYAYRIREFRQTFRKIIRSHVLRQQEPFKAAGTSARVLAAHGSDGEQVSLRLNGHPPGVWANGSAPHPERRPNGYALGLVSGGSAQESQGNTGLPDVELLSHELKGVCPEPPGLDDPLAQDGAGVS
T3 sequence (Q12809 whole entry): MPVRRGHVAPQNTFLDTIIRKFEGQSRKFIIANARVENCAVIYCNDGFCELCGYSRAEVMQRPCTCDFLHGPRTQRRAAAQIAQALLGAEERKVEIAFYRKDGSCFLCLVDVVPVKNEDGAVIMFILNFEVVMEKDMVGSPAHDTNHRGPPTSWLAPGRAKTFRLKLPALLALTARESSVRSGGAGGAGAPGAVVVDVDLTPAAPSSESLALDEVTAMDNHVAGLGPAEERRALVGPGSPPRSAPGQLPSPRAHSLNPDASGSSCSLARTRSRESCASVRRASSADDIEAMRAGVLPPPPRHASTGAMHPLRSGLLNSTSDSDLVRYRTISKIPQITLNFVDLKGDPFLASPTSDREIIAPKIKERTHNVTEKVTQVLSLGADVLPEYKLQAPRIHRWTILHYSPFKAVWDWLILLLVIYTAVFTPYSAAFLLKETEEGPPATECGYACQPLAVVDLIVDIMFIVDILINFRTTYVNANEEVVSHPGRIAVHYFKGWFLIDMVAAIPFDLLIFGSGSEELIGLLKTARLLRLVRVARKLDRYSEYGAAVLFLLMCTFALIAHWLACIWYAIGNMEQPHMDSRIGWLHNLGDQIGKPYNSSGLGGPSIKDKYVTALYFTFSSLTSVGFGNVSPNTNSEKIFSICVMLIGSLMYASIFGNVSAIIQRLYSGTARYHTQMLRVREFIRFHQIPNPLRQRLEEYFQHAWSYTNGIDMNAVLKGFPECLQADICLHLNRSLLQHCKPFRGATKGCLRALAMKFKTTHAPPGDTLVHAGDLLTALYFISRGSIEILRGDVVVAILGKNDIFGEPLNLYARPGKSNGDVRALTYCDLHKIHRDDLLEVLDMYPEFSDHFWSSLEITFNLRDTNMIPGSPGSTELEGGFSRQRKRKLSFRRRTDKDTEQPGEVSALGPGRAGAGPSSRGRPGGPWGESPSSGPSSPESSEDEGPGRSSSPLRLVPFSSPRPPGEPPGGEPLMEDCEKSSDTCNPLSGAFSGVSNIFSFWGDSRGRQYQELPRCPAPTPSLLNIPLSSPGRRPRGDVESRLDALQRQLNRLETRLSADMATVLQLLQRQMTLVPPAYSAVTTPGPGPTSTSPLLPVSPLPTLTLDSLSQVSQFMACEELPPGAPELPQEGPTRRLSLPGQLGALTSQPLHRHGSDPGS
Chain of Cytochrome P450 3A4 (P08684 whole entry): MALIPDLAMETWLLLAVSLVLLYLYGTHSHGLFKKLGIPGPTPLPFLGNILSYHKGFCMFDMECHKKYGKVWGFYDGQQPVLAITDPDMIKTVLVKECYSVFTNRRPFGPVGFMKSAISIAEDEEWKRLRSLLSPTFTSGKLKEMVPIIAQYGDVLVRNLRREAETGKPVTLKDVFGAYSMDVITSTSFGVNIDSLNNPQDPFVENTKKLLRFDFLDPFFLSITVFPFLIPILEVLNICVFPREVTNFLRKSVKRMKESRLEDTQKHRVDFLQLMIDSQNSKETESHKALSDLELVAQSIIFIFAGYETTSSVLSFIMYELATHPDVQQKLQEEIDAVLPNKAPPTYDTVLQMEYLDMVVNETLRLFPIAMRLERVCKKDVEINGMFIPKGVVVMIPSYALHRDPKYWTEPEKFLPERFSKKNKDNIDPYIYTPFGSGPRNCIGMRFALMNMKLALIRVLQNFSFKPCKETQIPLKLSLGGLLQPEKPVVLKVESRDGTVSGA
Chain of Adenosine receptor A2a (Rattus norvegicus, UniProt P30543) (P30543 whole entry): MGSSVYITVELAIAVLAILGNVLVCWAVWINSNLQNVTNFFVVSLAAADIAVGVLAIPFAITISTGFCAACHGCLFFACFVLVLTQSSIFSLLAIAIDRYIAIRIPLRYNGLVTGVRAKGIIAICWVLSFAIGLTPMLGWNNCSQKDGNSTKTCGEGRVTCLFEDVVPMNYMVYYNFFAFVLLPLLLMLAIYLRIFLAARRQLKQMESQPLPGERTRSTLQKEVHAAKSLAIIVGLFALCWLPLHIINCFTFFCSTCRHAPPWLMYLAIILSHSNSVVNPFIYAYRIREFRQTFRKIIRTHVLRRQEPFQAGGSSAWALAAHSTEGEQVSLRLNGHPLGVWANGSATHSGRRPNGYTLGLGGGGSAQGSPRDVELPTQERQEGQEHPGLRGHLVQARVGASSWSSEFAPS
Chain of Cytochrome P450 2C19 (P33261 whole entry): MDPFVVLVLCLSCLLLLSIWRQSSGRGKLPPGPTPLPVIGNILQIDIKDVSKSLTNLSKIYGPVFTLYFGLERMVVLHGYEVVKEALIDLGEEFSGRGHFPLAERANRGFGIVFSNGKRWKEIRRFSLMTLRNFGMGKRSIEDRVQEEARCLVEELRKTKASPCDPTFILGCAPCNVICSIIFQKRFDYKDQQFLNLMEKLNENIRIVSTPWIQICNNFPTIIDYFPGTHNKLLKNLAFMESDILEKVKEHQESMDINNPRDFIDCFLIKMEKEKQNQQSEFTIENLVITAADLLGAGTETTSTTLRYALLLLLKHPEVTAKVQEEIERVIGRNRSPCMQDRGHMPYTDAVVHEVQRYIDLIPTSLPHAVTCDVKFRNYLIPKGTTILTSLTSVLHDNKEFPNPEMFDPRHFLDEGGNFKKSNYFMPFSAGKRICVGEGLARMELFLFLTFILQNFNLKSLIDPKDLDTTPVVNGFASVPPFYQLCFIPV

pKi [2]: 8.82 | Tmax [3]: 48 min | pKi [4]: 5.77 | pKi [5]: 9.40 | solubility [6]: 17 µM (≈ 9.67 µg/mL) | Drug metabolism [7]: 0 nmol/min/mg | pIC50 [8]: < 5.00 | fraction unbound [9]: 0.49 | half-life [11]: 60 min | pKi [12]: 8.36 to 9.36 | solubility [13]: 486 µM (≈ 276 µg/mL) | Drug metabolism [14]: 0.04 nmol/min/mg | Drug metabolism [15]: 0.14 nmol/min/mg | pIC50 [16]: < 5.00 | solubility [17]: > 2000 µM | bioavailability [18]: 32% | inhibition [20]: inactive | permeability [21]: Permeable | fraction unbound [23]: 0.18 | pKi [24]: 5.30
Compound: COCCOc1ccc(N2CCN(CCn3c(=O)n(C)c4c3nc(N)n3nc(-c5nccs5)nc43)CC2)cc1F
Ratio Ki [1]: > 1100 | inhibition at 3 µM [10]: 28% | Activity [19]: Non-Toxic | Ratio Ki [22]: > 3000 | inhibition at 10 µM [25]: 38%
